One block for each molecule: values may come before it. Activity calls are given as the source filed them. The calls are words filed in the database; no cut-off is given here.
Experiments:
[1] = organism: Homo sapiens; test: Selectivity index, ratio of IC50 for inhibition of human recombinant AKR1B1 expressed in Escherichia coli BL21-CodonPlus competent cells to IC50 for inhibition of human recombinant SCoR2 expressed in Escherichia coli BL21-CodonPlus competent cells
In short: (§1)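 Purified enzyme at 200 nM (SCoR2 with 100 μM SNO-CoA; AKR1B1 with 100 μM methylglyoxylate) in 50 mM phosphate pH 7.0 with serial inhibitor dilutions; started with 100 μM NADPH, 2 min. Rate from 340 nm decrease, normalized to 20 nM protein activity; IC50 fitted, n=3. Selectivity taken as AKR1B1/SCoR2 IC50 ratio.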

[2] = molecular target: T1, Aldo-keto reductase family 1 member B1 (Homo sapiens, UniProt P15121); test: Inhibition of C-terminal 6His-tagged human recombinant AKR1B1 expressed in Escherichia coli BL21-CodonPlus competent cells using methyl glyoxylate as substrate incubated for 2 mins in presence of NADPH; in short: as §1
[3] = molecular target: T2, Aldo-keto reductase family 1 member A1 (Homo sapiens, UniProt P14550); test: Inhibition of C-terminal 6His-tagged human recombinant SCoR2 AKR1A1 expressed in Escherichia coli BL21-CodonPlus competent cells using SNO-CoA as substrate incubated for 2 mins in presence of NADPH; in short: as §1
T2 sequence (P14550 whole entry): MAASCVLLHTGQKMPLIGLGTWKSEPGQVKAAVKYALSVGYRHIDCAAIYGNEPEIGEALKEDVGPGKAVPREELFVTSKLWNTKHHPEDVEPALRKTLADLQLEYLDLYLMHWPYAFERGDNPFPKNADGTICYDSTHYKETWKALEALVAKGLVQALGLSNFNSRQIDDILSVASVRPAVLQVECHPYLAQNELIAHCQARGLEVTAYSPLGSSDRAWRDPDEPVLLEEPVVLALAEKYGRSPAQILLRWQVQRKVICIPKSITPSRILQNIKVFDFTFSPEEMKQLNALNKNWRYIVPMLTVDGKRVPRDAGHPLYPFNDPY

[4] = molecular target: T2, Aldo-keto reductase family 1 member A1; test: Inhibition of C-terminal 6His-tagged human recombinant SCoR2 AKR1A1 expressed in Escherichia coli BL21-CodonPlus competent cells using DL-glyceraldehyde as substrate
In short: (§2)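 Recombinant human His-tagged enzyme (20 nM) with 3 mM DL-glyceraldehyde in 50 mM phosphate pH 7.0, varying inhibitor from DMSO stocks; started with 100 μM NADPH, 2 min. NADPH consumption followed spectrophotometrically, slope used to fit IC50.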

[5] = molecular target: T1, Aldo-keto reductase family 1 member B1; test: Inhibition of C-terminal 6His-tagged human recombinant AKR1B1 expressed in Escherichia coli BL21-CodonPlus competent cells using DL-glyceraldehyde as substrate; in short: as §2
[6] = In vivo inhibition of SCoR2 in mouse assessed as reduction in SNO-CoA metabolic activity in kidneys at 20 mg/kg body weight, ip administered as single dose into lower right quadrant of abdomen measured after 18 hrs relative to control; type: functional
In short: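 Single i.p. injection into the mouse abdomen, DMSO vehicle; organs collected 18 h later. Tissues homogenized in 50 mM phosphate pH 7.0, 150 mM NaCl, EDTA/DTPA, then clarified; lysate started reactions with 200 μM SNO-CoA and 100 μM NADPH, 2 min, NADPH loss monitored, in triplicate. Compared with vehicle and SCoR2−/− kidneys.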

[7] = tested on: Mus musculus; test: In vivo inhibition of SCoR2 in ischemia/reperfusion induced acute kidney injury mouse model assessed as reduction in SNO-CoA metabolic activity in kidneys at 20 mg/kg, ip pretreated for 18 hrs followed by kidney injury surgery and measured after 24 hrs; type: functional, organism-based; conditions: time 42.0 hrs
In short: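 Male mice (9–11 weeks, 25–28 g) dosed i.p. 18 h before renal ischemia–reperfusion surgery under isoflurane; kidneys taken 24 h after reperfusion. Kidney lysate SNO-CoA reductase activity measured with 200 μM SNO-CoA, 100 μM NADPH, 2 min, triplicate assays; DMSO-treated controls.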

[8] = tested on: Mus musculus; test: Protection against ischemia/reperfusion induced acute kidney injury in mouse assessed as reduction in serum creatinine level at 20 mg/kg, ip pretreated for 18 hrs followed by kidney injury surgery and measured after 24 hrs; type: functional, organism-based; conditions: time 42.0 hrs
In short: (§3)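 Male mice (9–11 weeks, 25–28 g) given i.p. dose 18 h before ischemia–reperfusion AKI surgery under isoflurane; serum taken 24 h after reperfusion. Creatinine and BUN measured by a clinical laboratory; DMSO-treated controls.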

[9] = tested on: Mus musculus; test: Protection against ischemia/reperfusion induced acute kidney injury in mouse assessed as reduction in blood urea nitrogen level at 20 mg/kg, ip pretreated for 18 hrs followed by kidney injury surgery and measured after 24 hrs; type: functional, organism-based; conditions: time 42.0 hrs; in short: as §3
[10] = tested on: Mus musculus; test: In vivo inhibition of SCoR2 in ischemia/reperfusion induced acute kidney injury mouse model assessed as reduction in SNO-CoA metabolic activity in kidneys at 125 mg/kg, ip administered for 3 to 12 weeks; type: functional, organism-based; conditions: time 3-12 weeks
[11] = tested on: Mus musculus; test: Protection against ischemia/reperfusion induced acute kidney injury in mouse assessed as reduction in serum creatinine level at 125 mg/kg, ip administered for 3 to 12 weeks; type: functional, organism-based; conditions: time 3-12 weeks
[12] = tested on: Mus musculus; test: Protection against ischemia/reperfusion induced acute kidney injury in mouse assessed as reduction in blood urea nitrogen level at 125 mg/kg, ip administered for 3 to 12 weeks; type: functional, organism-based; conditions: time 3-12 weeks
[13] = compound: O=C1NC(=O)C2(N1)c1ccccc1-c1ccc(C3CC3)cc12; test: Uncompetitive inhibition of C-terminal 6His-tagged human recombinant SCoR2 AKR1A1 expressed in Escherichia coli BL21-CodonPlus competent cells using varying concentrations of SNO-CoA as substrate assessed as Vmax at 400 nM by Michaelis-Menten analysis (reference value: 23 umol.min)
[14] = compound: O=C1NC(=O)C2(N1)c1ccccc1-c1ccc(C3CC3)cc12; test: Uncompetitive inhibition of C-terminal 6His-tagged human recombinant SCoR2 AKR1A1 expressed in Escherichia coli BL21-CodonPlus competent cells using varying concentrations of SNO-CoA as substrate assessed as Vmax at 100 nM by Michaelis-Menten analysis (reference value: 23 umol.min)
[15] = compound: O=C1NC(=O)C2(N1)c1ccccc1-c1ccc(C3CC3)cc12; test: Uncompetitive inhibition of C-terminal 6His-tagged human recombinant SCoR2 AKR1A1 expressed in Escherichia coli BL21-CodonPlus competent cells using varying concentrations of SNO-CoA as substrate assessed as Km at 400 nM by Michaelis-Menten analysis (reference value: 254 uM)
[16] = compound: O=C1NC(=O)C2(N1)c1ccccc1-c1ccc(C3CC3)cc12; test: Uncompetitive inhibition of C-terminal 6His-tagged human recombinant SCoR2 AKR1A1 expressed in Escherichia coli BL21-CodonPlus competent cells using varying concentrations of SNO-CoA as substrate assessed as Km at 100 nM by Michaelis-Menten analysis (reference value: 254 uM)

Molecule: O=C(O)Cc1c(O)c(F)cc2c1-c1ccc(F)cc1C21NC(=O)NC1=O (stereo in doubt; 47-2) [listing 1 of 2 here]
- Ratio IC50 [1]: 0.67

Molecule: O=C1NC(=O)C2(N1)c1ccccc1-c1c(F)cccc12 (stereo not given)
- Ratio IC50 [1]: 0.63
- IC50 [2]: 52 nM
- IC50 [3]: 82 nM

Molecule: O=C1NC(=O)C2(N1)c1cc(F)ccc1-c1cc(OC3COC3)c(F)cc12 (stereo not given)
- Ratio IC50 [1]: 0.48
- IC50 [2]: 14 nM
- IC50 [3]: 29 nM

Molecule: O=C(O)COc1cc2c(cc1F)C1(NC(=O)NC1=O)c1cc(F)ccc1-2 (stereo in doubt; 48-2) [listing 1 of 2 here]
- Ratio IC50 [1]: 0.27

Molecule: O=C1NC(=O)C2(N1)c1cc(F)ccc1-c1ccc(C3CC3)cc12 (stereo not given)
- Ratio IC50 [1]: 1.7
- IC50 [2]: 212 nM
- IC50 [3]: 122 nM

Molecule: O=C1NC(=O)C2(N1)c1ccc(OCCO)cc1-c1ccc(F)cc12 (stereo not given)
- Ratio IC50 [1]: 0.18
- IC50 [2]: 13 nM
- IC50 [3]: 74 nM

Molecule: O=C(O)Cc1c(O)c(F)cc2c1-c1ccc(F)cc1C21NC(=O)NC1=O (stereo in doubt; 47-1) [listing 1 of 2 here]
- Ratio IC50 [1]: 1.7

Molecule: O=C1NC(=O)C2(N1)c1cc(F)ccc1-c1c(-c3cn(C4CCCC4)nn3)cc(F)cc12 (stereo not given)
- Ratio IC50 [1]: 0.17
- IC50 [2]: 11 nM
- IC50 [3]: 66 nM

Molecule: O=C(O)COc1cc2c(cc1F)C1(NC(=O)NC1=O)c1cc(F)ccc1-2 (stereo in doubt; 48-1) [listing 1 of 2 here]
- Ratio IC50 [1]: 0.43

Molecule: O=C1NC(=O)C2(N1)c1cc(F)ccc1-c1cc(C3CC3)c(F)cc12 (stereo not given)
- Ratio IC50 [1]: 0.21
- IC50 [2]: 15 nM
- IC50 [3]: 72 nM

Molecule: O=C1NC(=O)C2(N1)c1ccc(OCC(=O)N3CCC3)cc1-c1ccc(F)cc12 (stereo not given)
- Ratio IC50 [1]: 0.24
- IC50 [2]: 19 nM
- IC50 [3]: 80 nM

Molecule: O=C1NC(=O)C2(N1)c1cc(F)ccc1-c1c(OCC(=O)N3CCC3)cc(F)cc12 (stereo not given)
- Ratio IC50 [1]: 0.31
- IC50 [2]: 18 nM
- IC50 [3]: 59 nM

Molecule: O=C(O)COc1ccc2c(c1)-c1ccc(F)cc1C21NC(=O)NC1=O (stereo not given)
- Ratio IC50 [1]: 1.3
- IC50 [2]: 53 nM
- IC50 [3]: 42 nM

Molecule: O=C(O)Cc1cc(F)cc2c1-c1ccc(F)cc1C21NC(=O)NC1=O (stereo in doubt; 49-1)
- Ratio IC50 [1]: 0.53

Molecule: O=C(O)Cc1cc(F)cc2c1-c1ccc(F)cc1C21NC(=O)NC1=O (stereo in doubt; 49-2)
- Ratio IC50 [1]: 0.26

Molecule: O=C1NC(=O)C2(N1)c1cc(F)ccc1-c1ccc(C3CCC3)cc12 (stereo in doubt; 17-2)
- Ratio IC50 [1]: 0.66

Molecule: O=C1NC(=O)C2(N1)c1cc(F)ccc1-c1ccc(C3CCC3)cc12 (stereo in doubt; 17-1)
- Ratio IC50 [1]: 1.7

B1: Aldo-keto reductase family 1 member A1 (Homo sapiens), P14550 (protein)
chain: T2 sequence (P14550 whole entry)
- Vmax [13]: 4.5 µmol·min
- Vmax [14]: 13 µmol·min
- Km [15]: 98 µM
- Km [16]: 199 µM

Now from value to molecule, other results behind:

- IC50 [2]: 16 nM
- IC50 [3]: 68 nM
Molecule: COc1ccc2c(c1)-c1ccc(F)cc1C21NC(=O)NC1=O (stereo not given)
- Ratio IC50 [1]: 0.24

- IC50 [4]: 325 nM
Molecule: CC(/C=C1\SC(=S)N(CC(=O)O)C1=O)=C\c1ccccc1

- IC50 [2]: 27 nM
- IC50 [3]: 63 nM
Molecule: O=C(O)COc1cc2c(cc1F)C1(NC(=O)NC1=O)c1cc(F)ccc1-2 (stereo in doubt; 48-1) [listing 2 of 2 here]

- IC50 [2]: 32 nM
- IC50 [3]: 48 nM
Molecule: O=C(O)Cc1c(O)c(F)cc2c1-c1ccc(F)cc1C21NC(=O)NC1=O (stereo in doubt; 47-2) [listing 2 of 2 here]

- IC50 [2]: 42 nM
- IC50 [3]: 25 nM
Molecule: O=C(O)Cc1c(O)c(F)cc2c1-c1ccc(F)cc1C21NC(=O)NC1=O (stereo in doubt; 47-1) [listing 2 of 2 here]

- IC50 [2]: 16 nM
- IC50 [3]: 67 nM
Molecule: O=C1NC(=O)C2(N1)c1cc(F)ccc1-c1c(F)cccc12 (stereo not given)
- Ratio IC50 [1]: 0.24

- IC50 [5]: 27 nM
- IC50 [2]: 46 nM
- IC50 [4]: 45 nM
- IC50 [3]: 57 nM
Molecule: O=C1NC(=O)C2(N1)c1cc(F)ccc1-c1ccc(F)cc12
- Ratio IC50 [1]: 0.81
- inhibition in vivo at 20 mg/kg [6]: 80%
- inhibition [7]: Active
- Activity [8]: inactive
- Activity [9]: inactive
- inhibition [10]: Active
- Activity [11]: inactive
- Activity [12]: inactive

- IC50 [2]: 22 nM
- IC50 [3]: 51 nM
Molecule: O=C1NC(=O)C2(N1)c1cc(F)ccc1-c1ccc(Br)cc12 (stereo not given)
- Ratio IC50 [1]: 0.43

- IC50 [2]: 16 nM
- IC50 [3]: 53 nM
Molecule: O=C1NC(=O)C2(N1)c1ccccc1-c1ccc(Cl)cc12 (stereo not given)
- Ratio IC50 [1]: 0.3

- IC50 [2]: 56 nM
- IC50 [3]: 127 nM
Molecule: O=C1NC(=O)C2(N1)c1cc(Cl)ccc1-c1ccc(Cl)cc12
- Ratio IC50 [1]: 0.44

- IC50 [2]: 22 nM
- IC50 [3]: 82 nM
Molecule: O=C(O)COc1cc2c(cc1F)C1(NC(=O)NC1=O)c1cc(F)ccc1-2 (stereo in doubt; 48-2) [listing 2 of 2 here]
